What was measured:
[1] = molecular target: Aldo-keto reductase family 1 member B1 (Bos taurus) (UniProt P16116); assay: Inhibition of aldose reductase activity in a partially purified bovine lens preparation at 4*10e-8 M
In short: (§1)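 Partially purified bovine lens aldose reductase (ammonium sulfate fractionation). NADPH oxidation read at 340 nm, 37 °C, in 30 mM sodium phosphate pH 6.2, 0.2 M LiSO4, […], 1% DMSO. Enzyme was preincubated with inhibitor for 5 min, then the reaction was started with 5 mM DL-glyceraldehyde. Duplicates; IC50 from linear regression of log concentration vs percent inhibition.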

[2] = molecular target: Aldo-keto reductase family 1 member B1 (Bos taurus) (UniProt P16116); assay: Inhibition of aldose reductase activity in a partially purified bovine lens preparation at 10e-7 M; in short: as §1
[3] = Half-life In vitro; format: ADME
[4] = molecular target: Aldo-keto reductase family 1 member B1 (Bos taurus, UniProt P16116); assay: In vitro inhibition of aldose reductase activity in a partially purified bovine lens preparation
Rattus norvegicus [5] = assay: Percentage Inhibition of galactitol accumulation in the sciatic nerve of rats fed with the dose of 0.5 mg/kg/day; format: functional
In short: (§2)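 Male Sprague-Dawley rats (70-90 g), six per group, fed 20% galactose chow with compound in the diet for 4 days; glucose-fed controls. After a 3-h fast, lens or sciatic nerve galactitol was measured as nmol/mg wet weight. Percent inhibition vs galactose-fed controls, mean ± SEM; ANOVA with Dunnett's test.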

Rattus norvegicus [6] = assay: Percentage Inhibition of galactitol accumulation in the sciatic nerve of rats fed with the dose of 0.6 mg/kg/day; format: functional; in short: as §2
Rattus norvegicus [7] = assay: Percentage Inhibition of galactitol accumulation in the sciatic nerve of rats fed with the dose of 1.0 mg/kg/day; format: functional; in short: as §2
[8] = Log P value by using Octanol / pH 7.4 buffer; format: physicochemical
In short: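 Partition measured between octanol and pH 7.4 buffer.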

SMILES | inhibition [1] | inhibition [2] | IC50 [4] | further results
COc1ccc2c(c1)C(=O)N(C)C(=O)C21CC(=O)NC1=O (centres undefined) | 41% | 55% |  | 
CCCN1C(=O)c2ccccc2C2(CC(=O)NC2=O)C1=O (centres undefined) |  | 19% |  | 
COc1ccc2c(c1)C1(CC(=O)NC1=O)C(=O)N(C)C2=O (centres undefined) | 30% | 63% |  | 
Cc1ccc2c(c1)C1(CC(=O)NC1=O)C(=O)N(C)C2=O (centres undefined) | 35% | 65% |  | 
O=C1CC2(C(=O)N1)C(=O)N(Cc1ccc(Cl)cc1)C(=O)c1ccccc12 (centres undefined) |  |  | 22 nM | 
COc1ccc2c(c1F)C1(CC(=O)NC1=O)C(=O)N(Cc1ccc(Br)cc1F)C2=O (centres undefined) |  |  | 30 nM | inhibition in vivo at 0.5 mg/kg/day (Rattus norvegicus [5]): 43%
Cc1cccc(CN2C(=O)c3ccccc3C3(CC(=O)NC3=O)C2=O)c1 (centres undefined) |  |  | 25 nM | 
COc1cc2c(cc1Br)C1(CC(=O)NC1=O)C(=O)N(Cc1ccc(Br)cc1F)C2=O (centres undefined) |  |  | 28 nM | inhibition in vivo at 0.5 mg/kg/day (Rattus norvegicus [5]): 55%
COc1ccc(CN2C(=O)c3ccccc3C3(CC(=O)NC3=O)C2=O)cc1 (centres undefined) |  |  | 25 nM | 
O=C1CC2(C(=O)N1)C(=O)N(Cc1ccc(Br)cc1F)C(=O)c1cccc(F)c12 (centres undefined) |  |  | 21 nM | inhibition in vivo at 0.5 mg/kg/day (Rattus norvegicus [5]): 52%
CN1C(=O)c2ccc(Br)cc2C2(CC(=O)NC2=O)C1=O (centres undefined) | 43% | 85% |  | inhibition in vivo at 1 mg/kg/day (Rattus norvegicus [7]): 54%; logD [8]: 0.8
CN1C(=O)c2ccc([N+](=O)[O-])cc2C2(CC(=O)NC2=O)C1=O (centres undefined) | 53% | 71% |  | 
O=C1CC2(C(=O)N1)C(=O)N(Cc1nc3ccccc3s1)C(=O)c1ccccc12 (centres undefined) |  |  | 15 nM | 
CCN1C(=O)c2ccccc2C2(CC(=O)NC2=O)C1=O (centres undefined) | 17% | 27% |  | 
CON1C(=O)c2ccc(Cl)cc2C2(CC(=O)NC2=O)C1=O (centres undefined) | 11% | 27% |  | 
O=C1CC2(C(=O)N1)C(=O)N(Cc1cccc(C(F)(F)F)c1)C(=O)c1ccccc12 (centres undefined) |  |  | 17 nM | 
O=C1CC2(C(=O)N1)C(=O)N(Cc1ccc(Br)cc1F)C(=O)c1ccc(C(F)(F)F)cc12 (centres undefined) |  |  | 38 nM | 
O=C1CC2(C(=O)N1)C(=O)N(Cc1nc3cc(C(F)(F)F)ccc3s1)C(=O)c1ccc(F)cc12 (centres undefined) |  |  | 26 nM | inhibition in vivo at 1 mg/kg/day (Rattus norvegicus [7]): 53%; logD [8]: 3.16
COc1cc2c(cc1Cl)C1(CC(=O)NC1=O)C(=O)N(C)C2=O (centres undefined) | 66% | 84% |  | inhibition in vivo at 0.5 mg/kg/day (Rattus norvegicus [5]): 51%
CN1C(=O)c2cccc(Cl)c2C2(CC(=O)NC2=O)C1=O (centres undefined) | 11% | 24% |  | 

Second part, led by results:

inhibition [1] | inhibition [2] | IC50 [4] | SMILES | further results
 |  | 1000 nM | O=C1C[C@]2(C(=O)N1)C(=O)N(Cc1ccc(Br)cc1F)C(=O)c1ccccc12 | half-life [3]: 4 h
 |  | 25 nM | O=C1CC2(C(=O)N1)C(=O)N(Cc1ccc(C(F)(F)F)cc1)C(=O)c1ccccc12 (centres undefined) | 
 |  | 23 nM | O=C1CC2(C(=O)N1)C(=O)N(Cc1ccc(Br)cc1F)C(=O)c1c(F)cccc12 (centres undefined) | inhibition in vivo at 0.5 mg/kg/day (Rattus norvegicus [5]): 51%
 |  | 18 nM | O=C1CC2(C(=O)N1)C(=O)N(Cc1nc3ccccc3s1)C(=O)c1ccc(F)cc12 (centres undefined) | 
 |  | 30 nM | O=C1CC2(C(=O)N1)C(=O)N(Cc1ccc(Br)cc1F)C(=O)c1ccc(Cl)cc12 (centres undefined) | inhibition in vivo at 0.6 mg/kg/day (Rattus norvegicus [6]): 29%
 |  | 22 nM | O=C1CC2(C(=O)N1)C(=O)N(Cc1ccc(Br)cc1)C(=O)c1ccccc12 (centres undefined) | 
36% | 74% |  | CN1C(=O)c2ccc(F)cc2C2(CC(=O)NC2=O)C1=O (centres undefined) | 
 |  | 9.7 nM | O=C1C[C@@]2(C(=O)N1)C(=O)N(Cc1ccc(Br)cc1F)C(=O)c1ccccc12 | half-life [3]: 4 h; inhibition in vivo at 0.5 mg/kg/day (Rattus norvegicus [5]): 83%
19% | 17% |  | CCCCN1C(=O)c2ccccc2C2(CC(=O)NC2=O)C1=O (centres undefined) | 
34% | 61% |  | CN1C(=O)c2cc(Cl)ccc2C2(CC(=O)NC2=O)C1=O (centres undefined) | 
84% | 89% |  | CN1C(=O)c2cc(Cl)c(Cl)cc2C2(CC(=O)NC2=O)C1=O (centres undefined) | 
 | 17% |  | COc1cc2c(cc1Br)C(=O)N(C)C(=O)C21CC(=O)NC1=O (centres undefined) | 
 |  | 20 nM | O=C1CC2(C(=O)N1)C(=O)N(Cc1ccc(Br)cc1F)C(=O)c1cc(F)ccc12 (centres undefined) | 

— ChEMBL document CHEMBL1127561, “Novel spirosuccinimide aldose reductase inhibitors derived from isoquinoline-1,3-diones: 2-[(4-bromo-2-fluorophenyl)methyl]-6- fluorospiro[isoquinoline-4(1H),3'-pyrrolidine]-1,2',3,5'(2H)-tetrone and congeners. 1” (J Med Chem, 1994)
